Experimental data published in ChEMBL document CHEMBL1138132, “Cyclic urea derivatives as potent NK1 selective antagonists. Part II: Effects of fluoro and benzylic methyl substitutions” (Bioorg Med Chem Lett, 2006).
Values after ≈ are worked out from the molar mass of the structure shown.

Experiments:
Substance-P receptor [1] = molecular target: T1, Substance-P receptor (Homo sapiens, UniProt P25103); experiment: Displacement of [3H]-Sar-Met Substance P from recombinant human NK1 receptor in CHO cells; format: cell-based
Method in brief: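 Membranes from CHO cells expressing recombinant human NK1 receptor; [3H]-Sar-Met Substance P radioligand at concentrations near its experimentally derived Kd. Ki calculated by Cheng–Prusoff equation; values are the average of two or three independent determinations.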

Meriones unguiculatus [2] = experiment: Inhibition of Mongolian gerbil foot-tapping at 2 h time point at 1 mg/kg, po; format: functional
Method in brief: (§1)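 Female Mongolian gerbils dosed orally at 1 mg/kg in 0.4% methylcellulose in distilled water at set pretreatment times (2, 4 or 6 h) before icv injection of NK1 agonist GR73632 (3 pmol in 5 µl) under anesthesia. After recovery, animals were placed in clear boxes and duration of hind-foot tapping was timed over 5 min; expressed as % inhibition.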

Meriones unguiculatus [3] = experiment: Inhibition of Mongolian gerbil foot-tapping at 4 hr time point at 1 mg/kg, po; format: functional; method in brief: as §1
Meriones unguiculatus [4] = experiment: Inhibition of Mongolian gerbil foot-tapping at 6 hr time point at 1 mg/kg, po; format: functional; method in brief: as §1
[5] = Solubility in pH 7.4 buffer; format: physicochemical
[6] = Ratio of drug level in brain against plasma in Mongolian gerbil; format: ADME, organism-based, Meriones unguiculatus
[7] = Ratio of drug level in brain against plasma in rat; format: ADME, organism-based
[8] = Oral bioavailability in rat; format: ADME, organism-based; details: in vivo
Substance-P receptor [9] = molecular target: T1, Substance-P receptor; details: CHO, 3 uM

T1 sequence (P25103 whole entry): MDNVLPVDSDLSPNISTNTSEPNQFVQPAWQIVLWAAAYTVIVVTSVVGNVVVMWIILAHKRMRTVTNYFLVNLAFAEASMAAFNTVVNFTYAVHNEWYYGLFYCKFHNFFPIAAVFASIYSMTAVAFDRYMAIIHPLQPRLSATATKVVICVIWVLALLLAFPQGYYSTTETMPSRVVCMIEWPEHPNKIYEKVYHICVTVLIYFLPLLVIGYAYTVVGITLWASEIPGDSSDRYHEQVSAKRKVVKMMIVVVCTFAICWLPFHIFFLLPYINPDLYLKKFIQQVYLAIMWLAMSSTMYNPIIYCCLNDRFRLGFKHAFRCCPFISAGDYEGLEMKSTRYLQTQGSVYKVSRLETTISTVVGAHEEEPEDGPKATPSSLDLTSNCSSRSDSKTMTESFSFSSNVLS

Row | Ki (Substance-P receptor [1]) [nM] | Compound | inhibition in vivo at 1 mg/kg (Meriones unguiculatus [2]) [%] | inhibition in vivo at 1 mg/kg (Meriones unguiculatus [3]) [%] | inhibition in vivo at 1 mg/kg (Meriones unguiculatus [4]) [%] | also measured
1 | 0.4 | CN1CCC(N2CC(COCc3cc(C(F)(F)F)cc(C(F)(F)F)c3)(c3ccc(F)cc3)NC2=O)CC1 (stereo not drawn) | 3 | 0 | – | –
2 | 0.8 | CCN1C[C@@](CO[C@H](C)c2cc(C(F)(F)F)cc(C(F)(F)F)c2)(c2ccc(F)cc2)NC1=O | 9 | 0 | – | –
3 | 89 | O=C1NC[C@](COCc2cc(C(F)(F)F)cc(C(F)(F)F)c2)(c2ccc(F)cc2)N1 | – | – | – | –
4 | 1.7 | CCN1C[C@@](CO[C@H](C)c2cc(C(F)(F)F)cc(C(F)(F)F)c2)(c2ccccc2)NC1=O | 45 | 46 | – | –
5 | 4.5 | O=C1NCC(COCc2cc(C(F)(F)F)cc(C(F)(F)F)c2)(c2ccc(F)cc2)N1 (stereo not drawn) | – | – | – | –
6 | 1.5 | C[C@@H](OC[C@@]1(c2ccc(F)cc2)CNC(=O)N1)c1cc(C(F)(F)F)cc(C(F)(F)F)c1 | 40 | 44 | 41 | –
7 | 0.9 | O=C1NC(COCc2cc(C(F)(F)F)cc(C(F)(F)F)c2)(c2ccc(F)cc2)CN1C1CCNCC1 (stereo not drawn) | 0 | 0 | – | –
8 | 2.7 | O=C1NC[C@@](COCc2cc(C(F)(F)F)cc(C(F)(F)F)c2)(c2ccc(F)cc2)N1 | 22 | 55 | 51 | Kp [6]: 16; bioavailability [8]: 93%
9 | 41 | C[C@@H](OC[C@]1(c2ccccc2)CNC(=O)N1)c1cc(C(F)(F)F)cc(C(F)(F)F)c1 | – | – | – | –

Further lines, the molecule ahead of its results:

Row | Compound | Ki (Substance-P receptor [1]) [nM] | inhibition in vivo at 1 mg/kg (Meriones unguiculatus [2]) [%] | inhibition in vivo at 1 mg/kg (Meriones unguiculatus [3]) [%] | inhibition in vivo at 1 mg/kg (Meriones unguiculatus [4]) [%] | also measured
10 | C[C@H](OC[C@@]1(c2ccccc2)CNC(=O)N1)c1cc(C(F)(F)F)cc(C(F)(F)F)c1 | 93 | – | – | – | –
11 | C[C@@H](OC[C@@]1(c2ccc(F)cc2)CN(C)C(=O)N1)c1cc(C(F)(F)F)cc(C(F)(F)F)c1 | 3.6 | 65 | 57 | 63 | solubility [5]: 3 µM (≈ 1.39 µg/mL)
12 | CC(C)N1C[C@@](CO[C@H](C)c2cc(C(F)(F)F)cc(C(F)(F)F)c2)(c2ccccc2)NC1=O | 3.1 | – | – | – | –
13 | O=C1NC(COCc2cc(C(F)(F)F)cc(C(F)(F)F)c2)(c2ccc(F)cc2)CN1C1CCOCC1 (stereo not drawn) | 6.3 | 22 | 0 | – | –
14 | C[C@@H](OC[C@@]1(c2ccccc2)CN(C)C(=O)N1)c1cc(C(F)(F)F)cc(C(F)(F)F)c1 | 0.5 | 86 | 62 | 31 | –
15 | O=C1NC[C@@](COCc2cc(C(F)(F)F)cc(C(F)(F)F)c2)(c2ccccc2)N1 | 6 | 54 | 12 | – | Kp [6]: 18; Kp [7]: 4
16 | C[C@@H](OC[C@@]1(c2ccccc2)CNC(=O)N1)c1cc(C(F)(F)F)cc(C(F)(F)F)c1 | 0.6 | 35 | 57 | 48 | Kp [6]: 10; Kp [7]: 4.4; bioavailability [8]: 100%
17 | C[C@@H](OC[C@@]1(c2ccc(F)cc2)CN(CC(N)=O)C(=O)N1)c1cc(C(F)(F)F)cc(C(F)(F)F)c1 | 0.4 | 14 | 20 | – | –
18 | O=C1NC(COCc2cc(C(F)(F)F)cc(C(F)(F)F)c2)(c2ccc(F)cc2)CN1CCN1CCCC1 (stereo not drawn) | – | 2 | 0 | 0 | –
19 | C[C@H](OC[C@]1(c2ccccc2)CNC(=O)N1)c1cc(C(F)(F)F)cc(C(F)(F)F)c1 | – | – | – | – | inhibition (Substance-P receptor [9]): 22%
